Reference: ChEMBL document CHEMBL4024754, “Development of Potent, Protease-Resistant Agonists of the Parathyroid Hormone Receptor with Broad β Residue Distribution” (J Med Chem, 2017)
Active and inactive are the calls of the source. No cut-off for these calls is given here.

Columns and labels:
[1] = biological target: T1, Parathyroid hormone/parathyroid hormone-related peptide receptor (Homo sapiens) (UniProt Q03431); assay: Agonist activity at extracellular domain truncate human PTH1 receptor expressed in GD5 cells assessed as induction of cAMP after 12 to 20 mins by luciferase reporter gene assay; format: functional, cell-based
T1 sequence (whole entry): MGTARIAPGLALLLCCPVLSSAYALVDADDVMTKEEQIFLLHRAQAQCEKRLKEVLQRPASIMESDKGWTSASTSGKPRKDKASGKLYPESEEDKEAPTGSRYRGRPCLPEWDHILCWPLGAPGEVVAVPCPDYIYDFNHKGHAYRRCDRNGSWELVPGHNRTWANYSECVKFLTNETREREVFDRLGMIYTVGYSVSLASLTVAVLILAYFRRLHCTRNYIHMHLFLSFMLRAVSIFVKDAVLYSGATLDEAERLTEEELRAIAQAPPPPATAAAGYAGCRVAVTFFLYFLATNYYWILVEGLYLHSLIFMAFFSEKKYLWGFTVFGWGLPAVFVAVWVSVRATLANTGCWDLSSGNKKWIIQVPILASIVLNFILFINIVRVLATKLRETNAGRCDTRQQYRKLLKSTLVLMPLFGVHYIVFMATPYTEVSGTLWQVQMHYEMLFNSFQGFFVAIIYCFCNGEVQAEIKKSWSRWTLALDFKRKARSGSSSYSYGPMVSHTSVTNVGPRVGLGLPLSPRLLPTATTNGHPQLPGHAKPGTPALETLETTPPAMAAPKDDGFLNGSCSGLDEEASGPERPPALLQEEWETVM
Outline: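 HEK293-derived lines stably expressing Glosensor cAMP reporter plus full-length human PTHR1 (GP2.3) or ECD-truncated PTHR1 (GD5). Confluent monolayers preincubated at room temperature in CO2-independent medium with 0.5 mM D-luciferin until baseline stable (30 min), then varied agonist concentrations added. Maximal luminescence (12−20 min) used for sigmoidal variable-slope fits.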

[2] = biological target: T1, Parathyroid hormone/parathyroid hormone-related peptide receptor (Homo sapiens); assay: Agonist activity at human PTH1 receptor expressed in human GP2.3 cells assessed as induction of cAMP after 12 to 20 mins by luciferase reporter gene assay relative to PTH(1 to 34 residues)-NH2; format: functional, cell-based

**Q.** What does the source list for `CC[C@H](C)[C@H](NC(=O)[C@H](CCC(=O)O)NC(=O)[C@H](CO)NC(=O)[C@@H](NC(=O)[C@@H](N)CO)C(C)C)C(=O)N[C@@H](CCC(N)=O)C(=O)N[C@H](CC(=O)N[C@@H](CCSC)C(=O)N[C@@H](Cc1cnc[nH]1)C(=O)N[C@@H](CC(N)=O)C(=O)N[C@@H](CC(C)C)C(=O)NCC(=O)N[C@@H](CCCCN)C(=O)N[C@@H](Cc1cnc[nH]1)C(=O)N[C@@H](CC(C)C)C(=O)N[C@@H](CC(N)=O)C(=O)N[C@@H](CO)C(=O)N[C@@H](CCSC)C(=O)N[C@@H](CCC(=O)O)C(=O)N[C@@H](CCCNC(=N)N)C(=O)N[C@H](C(=O)N[C@@H](CCC(=O)O)C(=O)N[C@@H](Cc1c[nH]c2ccccc12)C(=O)N[C@@H](CC(C)C)C(=O)N[C@@H](CCCNC(=N)N)C(=O)N[C@@H](CCCCN)C(=O)N[C@@H](CCCCN)C(=O)N[C@@H](CC(C)C)C(=O)N[C@@H](CCC(N)=O)C(=O)N[C@@H](CC(=O)O)C(=O)N[C@H](C(=O)N[C@@H](Cc1cnc[nH]1)C(=O)N[C@@H](CC(N)=O)C(=O)N[C@@H](Cc1ccccc1)C(N)=O)C(C)C)C(C)C)CC(C)C`?
**A.** Activity [1]: Active; fold change (FC) [2]: 12

**Q.** With `CC[C@H](C)[C@H](NC(=O)[C@H](CCC(=O)O)NC(=O)[C@H](CO)NC(=O)C[C@@H](NC(=O)[C@@H](N)CO)C(C)C)C(=O)N[C@@H](CCC(N)=O)C(=O)N[C@@H](CC(C)C)C(=O)N[C@@H](CCSC)C(=O)N[C@@H](Cc1cnc[nH]1)C(=O)N[C@@H](CC(N)=O)C(=O)N[C@@H](CC(C)C)C(=O)NCC(=O)N[C@@H](CCCCN)C(=O)N[C@@H](Cc1cnc[nH]1)C(=O)N[C@@H](CC(C)C)C(=O)N[C@@H](CC(N)=O)C(=O)N[C@@H](CO)C(=O)N[C@@H](CCSC)C(=O)N[C@@H](CCC(=O)O)C(=O)N[C@@H](CCCNC(=N)N)C(=O)N[C@H](C(=O)N[C@@H](CCC(=O)O)C(=O)N[C@@H](Cc1c[nH]c2ccccc12)C(=O)N[C@@H](CC(C)C)C(=O)N[C@@H](CCCNC(=N)N)C(=O)N[C@@H](CCCCN)C(=O)N[C@@H](CCCCN)C(=O)N[C@@H](CC(C)C)C(=O)N[C@@H](CCC(N)=O)C(=O)N[C@@H](CC(=O)O)C(=O)N[C@H](C(=O)N[C@@H](Cc1cnc[nH]1)C(=O)N[C@@H](CC(N)=O)C(=O)N[C@@H](Cc1ccccc1)C(N)=O)C(C)C)C(C)C` as the compound, how does the Activity [1] read?
**A.** Active

**Q.** What about the fold change (FC) [2] of the same compound?
**A.** 3.2

**Q.** What does the source list for `CC[C@H](C)[C@H](NC(=O)[C@H](CCC(=O)O)NC(=O)[C@H](CO)NC(=O)[C@@H](NC(=O)C[C@@H](N)CO)C(C)C)C(=O)N[C@@H](CCC(N)=O)C(=O)N[C@@H](CC(C)C)C(=O)N[C@@H](CCSC)C(=O)N[C@@H](Cc1cnc[nH]1)C(=O)N[C@@H](CC(N)=O)C(=O)N[C@@H](CC(C)C)C(=O)NCC(=O)N[C@@H](CCCCN)C(=O)N[C@@H](Cc1cnc[nH]1)C(=O)N[C@@H](CC(C)C)C(=O)N[C@@H](CC(N)=O)C(=O)N[C@@H](CO)C(=O)N[C@@H](CCSC)C(=O)N[C@@H](CCC(=O)O)C(=O)N[C@@H](CCCNC(=N)N)C(=O)N[C@H](C(=O)N[C@@H](CCC(=O)O)C(=O)N[C@@H](Cc1c[nH]c2ccccc12)C(=O)N[C@@H](CC(C)C)C(=O)N[C@@H](CCCNC(=N)N)C(=O)N[C@@H](CCCCN)C(=O)N[C@@H](CCCCN)C(=O)N[C@@H](CC(C)C)C(=O)N[C@@H](CCC(N)=O)C(=O)N[C@@H](CC(=O)O)C(=O)N[C@H](C(=O)N[C@@H](Cc1cnc[nH]1)C(=O)N[C@@H](CC(N)=O)C(=O)N[C@@H](Cc1ccccc1)C(N)=O)C(C)C)C(C)C`?
**A.** Activity [1]: Active; fold change (FC) [2]: 0.7
